# Results from ChEMBL document CHEMBL4130384, “Design, synthesis and biological evaluation of novel 2-methoxyestradiol analogs as dual selective estrogen receptor modulators (SERMs) and antiangiogenic agents” (Eur J Med Chem, 2017).
# Calls of active or inactive are those of the source. No cut-off for these calls is given here.
# Assays:
# [1] = system: Ishikawa; experiment: Antiproliferative activity against human Ishikawa cells assessed as suppression of proliferation at 10 uM after 48 hrs by MTT assay relative to control; format: functional
# [2] = system: HepG2; experiment: Antiproliferative activity against human HepG2 cells after 48 hrs by MTT assay; format: functional, cell-based; details: HepG2, 48 h
# Outline: (§1)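 Cells grown in RPMI1640 with 10% FBS and penicillin/streptomycin at 37 °C, 5% CO2. Seeded at 1 × 10^5/mL, grown 24 h, then exposed to compound at 1 × 10^-4 to 1 × 10^-7 mol/L for 48 h. Controls received medium with 1% DMSO. MTT 4 h, formazan dissolved in DMSO, absorbance at 490 nm; IC50 derived.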
# [3] = system: HUVEC; experiment: Antiproliferative activity against HUVEC after 48 hrs by MTT assay; format: functional, cell-based; details: Homo sapiens; outline: as §1
# [4] = system: PC-3; experiment: Antiproliferative activity against human PC3 cells after 48 hrs by MTT assay; format: functional, cell-based; details: PC-3, 48 h; outline: as §1
# [5] = system: Ishikawa; experiment: Antiproliferative activity against human Ishikawa cells after 48 hrs by MTT assay; format: functional, cell-based; outline: as §1
# [6] = system: MCF7; experiment: Antiproliferative activity against human MCF7 cells after 48 hrs by MTT assay; format: functional, cell-based; details: MCF7, 48 h; outline: as §1
# [7] = system: MCF7; experiment: Effect on AIM2 mRNA expression in human MCF7 cells at 2 uM by RT-PCR method; format: functional, cell-based
# Outline: (§2)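 AIM2 mRNA, an ER-independent reference transcript, measured in treated MCF-7 cells by real-time PCR. Normalized to GAPDH and quantified by the ΔΔCT method. Mean ± SD, n = 3.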
# [8] = system: Chorioallantoic membrane; experiment: In vivo antiangiogenic activity in chicken fertilized egg chorioallantoic membrane at 40 uM after 72 hrs; format: functional, organism-based; details: Gallus gallus
# Outline: (§3)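 Fertilized eggs incubated 7 days at 37 °C, 5% CO2, with saturated humidity. A ~1 cm2 shell window exposed the CAM. Compounds in DMSO were applied on sterile methyl cellulose filter papers placed on the CAM, with PBS as blank. Window taped shut, eggs incubated 72 h at 37 °C, 60% relative humidity.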
# [9] = system: MCF7; experiment: Cell cycle arrest in human MCF7 cells assessed as S phase accumulation at 1 uM after 6 hrs by propidium iodide staining based flow cytometry (reference value: 33.14%); format: functional
# Outline: (§4)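 MCF-7 cells plated at 3 × 10^5 per well and left overnight, then treated in serum-free medium with a DMSO reference control. Cells fixed in 70% ice-cold ethanol, washed in PBS, stained with propidium iodide at 4 °C. Flow cytometry gave percentages in G1, S and G2/M phases. Mean ± SEM of three independent experiments.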
# [10] = system: MCF7; experiment: Cell cycle arrest in human MCF7 cells assessed as G0/G1 phase accumulation at 1 uM after 6 hrs by propidium iodide staining based flow cytometry (reference value: 42.62%); format: functional; outline: as §4
# [11] = system: MCF7; experiment: Cell cycle arrest in human MCF7 cells assessed as G0/G1 phase accumulation at 2 uM after 6 hrs by propidium iodide staining based flow cytometry (reference value: 42.62%); format: functional; outline: as §4
# [12] = target: T1, Estrogen receptor (Homo sapiens) (UniProt P03372); experiment: Inhibition of estrogen receptor in human MCF7 cells assessed as inhibition of estradiol-induced PgR mRNA expression by RT-PCR method relative to control; format: cell-based
# T1 sequence (whole entry): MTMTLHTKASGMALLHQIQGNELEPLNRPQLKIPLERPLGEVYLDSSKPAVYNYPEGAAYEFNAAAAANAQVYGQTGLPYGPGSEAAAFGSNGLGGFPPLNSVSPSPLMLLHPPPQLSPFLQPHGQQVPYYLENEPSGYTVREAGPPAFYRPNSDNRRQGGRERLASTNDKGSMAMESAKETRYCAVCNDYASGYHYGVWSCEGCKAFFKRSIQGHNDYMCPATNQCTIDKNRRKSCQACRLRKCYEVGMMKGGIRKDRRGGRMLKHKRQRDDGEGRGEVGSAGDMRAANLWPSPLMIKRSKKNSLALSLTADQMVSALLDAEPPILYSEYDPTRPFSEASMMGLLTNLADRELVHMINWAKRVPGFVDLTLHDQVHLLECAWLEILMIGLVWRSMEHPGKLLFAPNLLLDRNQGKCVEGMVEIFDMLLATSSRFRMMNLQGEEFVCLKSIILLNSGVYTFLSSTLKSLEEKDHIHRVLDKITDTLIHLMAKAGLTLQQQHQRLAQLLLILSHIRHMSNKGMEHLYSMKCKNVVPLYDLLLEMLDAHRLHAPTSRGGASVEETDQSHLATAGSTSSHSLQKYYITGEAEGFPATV
# Outline: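 MCF-7 cells stimulated with 10 nM E2 and co-treated with compound. PgR mRNA measured by real-time PCR, normalized to GAPDH and quantified by the ΔΔCT method. The 10 nM E2 level was set as 100%. Mean ± SD, n = 3.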
# [13] = system: Chorioallantoic membrane; experiment: In vivo antiangiogenic activity in chicken fertilized egg chorioallantoic membrane after 72 hrs; format: functional, organism-based; details: Gallus gallus; outline: as §3
# [14] = system: MCF7; experiment: Cell cycle arrest in human MCF7 cells assessed as S phase accumulation at 2 uM after 6 hrs by propidium iodide staining based flow cytometry (reference value: 33.14%); format: functional; outline: as §4
# [15] = system: MCF7; experiment: Cell cycle arrest in human MCF7 cells assessed as G2/M phase accumulation at 1 uM after 6 hrs by propidium iodide staining based flow cytometry (reference value: 22.46%); format: functional; outline: as §4
# [16] = system: MCF7; experiment: Cell cycle arrest in human MCF7 cells assessed as G2/M phase accumulation at 2 uM after 6 hrs by propidium iodide staining based flow cytometry (reference value: 22.46%); format: functional; outline: as §4
# [17] = system: MCF7; experiment: Effect on AIM2 mRNA expression in human MCF7 cells at 0.5 to 2 uM by RT-PCR method; format: functional, cell-based; outline: as §2
# [18] = system: MCF7; experiment: Cell cycle arrest in human MCF7 cells assessed as G2/M phase accumulation after 6 hrs by propidium iodide staining based flow cytometry; format: functional; outline: as §4
SMILES,Activity [1],IC50 [2] [µM],IC50 [3] [µM],IC50 [4] [µM],IC50 [5] [µM],IC50 [6] [µM],Activity [7],Activity [8],Activity [9] [%],Activity [10] [%],Activity [11] [%],inhibition [12],Activity [13],Activity [14] [%],Activity [15] [%],Activity [16] [%],Activity [17],Activity [18]
COc1ccc2c(c1)CC[C@@H]1[C@@H]2[C@H](OC(=O)c2ccc(NC(=O)CN3CCN(C)CC3)cc2)C[C@]2(C)[C@@H](OC)CC[C@@H]12,Active,8.12,5.88,18.1,7.52,12.9,,,,,,,,,,,,
CN1CCN(CC(=O)Nc2ccc(C(=O)O[C@@H]3C[C@]4(C)[C@@H](O)CC[C@H]4[C@@H]4CCc5cc(O)ccc5[C@H]43)cc2)CC1,Active,15.1,37,19.4,9.66,29.6,,,,,,,,,,,,
COc1cc2c(cc1OC)[C@@H]1[C@@H](CC2)[C@@H]2CC[C@H](OC)[C@@]2(C)C[C@H]1OC(=O)c1ccc(NC(=O)CN2CCCC2)cc1,Active,3.05,2.63,3.74,5.51,15,,,,,,,,,,,,
COc1ccc2c(c1)CC[C@@H]1[C@@H]2[C@H](OC(=O)c2ccc(NC(=O)CN(C)C)cc2)C[C@]2(C)[C@@H](OC)CC[C@@H]12,Active,3.42,6.97,6.49,15.6,34.3,,,,,,,,,,,,
COCOc1ccc2c(c1)CC[C@@H]1[C@@H]2[C@H](OC(=O)c2ccc(NC(=O)CN3CCCC3)cc2)C[C@]2(C)[C@@H](OCOC)CC[C@@H]12,Active,25.4,9.28,17.1,7.3,14.3,,,,,,,,,,,,
C[C@]12C[C@@H](OC(=O)c3ccc(NC(=O)CN4CCCC4)cc3)[C@@H]3c4ccc(O)cc4CC[C@H]3[C@@H]1CC[C@@H]2O,Active,21.1,36.1,39.1,17.3,34.7,,,,,,,,,,,,
COc1cc2c(cc1O)CC[C@@H]1[C@@H]2CC[C@]2(C)[C@@H](O)CC[C@@H]12 [2-METHOXYESTRADIOL],Active,11,14.2,12.3,8.96,6.01,,,,,,,,,,,,
COCOc1ccc2c(c1)CC[C@@H]1[C@@H]2[C@H](OC(=O)c2ccc(NC(=O)CN(C)C)cc2)C[C@]2(C)[C@@H](OCOC)CC[C@@H]12,Active,23.5,17.7,17.6,28.5,28,,,,,,,,,,,,
CC/C(=C(\c1ccccc1)c1ccc(OCCN(C)C)cc1)c1ccccc1 [TAMOXIFEN],-60.1%,,,,,,inactive,,,,,,,,,,,
COc1cc2c(cc1OC)[C@@H]1[C@@H](CC2)[C@@H]2CC[C@H](OC)[C@@]2(C)C[C@H]1OC(=O)c1ccc(NC(=O)CN2CCN(C)CC2)cc1,Active,5.22,4.85,4.29,5.55,4.33,,Active,31.14,25.95,17.78,Dose-dependent effect,Dose-dependent effect,33.77,44.06,49.19,inactive,Dose-dependent effect
CN(C)CC(=O)Nc1ccc(C(=O)O[C@@H]2C[C@]3(C)[C@@H](O)CC[C@H]3[C@@H]3CCc4cc(O)ccc4[C@H]32)cc1,Active,8.92,32,23.4,37.5,47.2,,,,,,,,,,,,
COc1ccc2c(c1)CC[C@@H]1[C@@H]2[C@H](OC(=O)c2ccc(NC(=O)CN3CCCC3)cc2)C[C@]2(C)[C@@H](OC)CC[C@@H]12,Active,8.64,3.69,10.6,4.79,13.7,,,,,,,,,,,,
COCOc1ccc2c(c1)CC[C@@H]1[C@@H]2[C@H](OC(=O)c2ccc(NC(=O)CN3CCN(C)CC3)cc2)C[C@]2(C)[C@@H](OCOC)CC[C@@H]12,Active,2.73,5.23,2.85,7.75,4.06,,Active,34.82,21.47,14.63,Dose-dependent effect,Dose-dependent effect,34.57,41.9,51.41,inactive,Dose-dependent effect
COc1cc2c(cc1OC)[C@@H]1[C@@H](CC2)[C@@H]2CC[C@H](OC)[C@@]2(C)C[C@H]1OC(=O)c1ccc(NC(=O)CN(C)C)cc1,Active,1.78,5.88,8.94,6.32,28.2,,,,,,,,,,,,
